According to PubChem BioAssay:
Active and inactive are the calls of the source.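 Rule for the calls, unless noted: active = potentiation averaged over duplicate wells exceeding buffer-only control mean by more than 3 SD; inactive = the rest.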

Assays:
[1] = nonspecific flux increase, KCNQ1-free cells – parental CHO cells, counter-screen for KCNQ1 potentiator project (AID 493006;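 active = duplicate-averaged activation above buffer control mean plus 5 SD of those controls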;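 for activation: fluorescence ratio of max minus min over baseline after K+ and Tl+ depolarization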); conditions: parental CHO-K1 cells, FluxOR thallium flux, at 10 µM; stronger effect = higher value
Procedure, shortened: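 Benchmarks – buffer and R-L3 controls · Assay system – untransfected host CHO-K1 cells with FluxOR thallium dye · Measure – fluorescence change ratio scaled 0% buffer, 100% R-L3 · Technique – kinetic thallium-flux fluorescence · Timing – overnight 37 °C plating, 90 min RT dye, 20 min compound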

[2] = molecular target: Potassium voltage-gated channel subfamily KQT member 1 (Homo sapiens) (UniProt P51787); assay: enhancement of KCNQ1 channel thallium flux – FluxOR thallium flux, CHO cells, duplicates, confirmation (AID 493007); conditions: KCNQ1 cell line, FluxOR thallium flux fluorescence, at 10 µM; stronger effect = higher value, % of reference activator effect, buffer zero;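 for outcome: cells depolarized by a potassium plus thallium sulfate stimulus after compound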
Sequence of Potassium voltage-gated channel subfamily KQT member 1 (Homo sapiens) (P51787 whole entry, looked up): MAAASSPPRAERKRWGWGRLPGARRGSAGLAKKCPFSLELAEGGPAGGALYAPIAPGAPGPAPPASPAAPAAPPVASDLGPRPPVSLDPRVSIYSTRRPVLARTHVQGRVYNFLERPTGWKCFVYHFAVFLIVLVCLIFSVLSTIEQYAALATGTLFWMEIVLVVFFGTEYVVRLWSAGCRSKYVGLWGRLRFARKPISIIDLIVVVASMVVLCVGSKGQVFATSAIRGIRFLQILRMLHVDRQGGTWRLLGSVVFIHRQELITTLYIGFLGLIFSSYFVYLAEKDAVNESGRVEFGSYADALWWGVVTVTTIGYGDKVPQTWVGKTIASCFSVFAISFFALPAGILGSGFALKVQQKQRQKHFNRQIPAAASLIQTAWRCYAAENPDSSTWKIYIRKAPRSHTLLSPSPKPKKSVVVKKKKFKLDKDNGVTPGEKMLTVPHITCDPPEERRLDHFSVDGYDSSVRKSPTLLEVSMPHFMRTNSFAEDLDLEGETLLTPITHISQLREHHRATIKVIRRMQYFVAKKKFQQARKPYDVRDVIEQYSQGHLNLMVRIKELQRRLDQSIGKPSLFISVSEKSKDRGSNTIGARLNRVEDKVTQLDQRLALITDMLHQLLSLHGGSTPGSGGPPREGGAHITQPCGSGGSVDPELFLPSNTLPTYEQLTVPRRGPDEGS
Procedure, shortened: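 Material: CHO cells stably expressing the KCNQ1 potassium channel / Times: dye 90 min then compound 20 min, both at room temperature / Detection: kinetic thallium influx fluorescence with FluxOR dye, 10 s baseline, 110 s post-stimulus / Benchmarks: buffer-only wells as 0% and R-L3 activator as 100% / Replicates: each compound tested in duplicate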

[3] = molecular target: Potassium voltage-gated channel subfamily KQT member 2 (Rattus norvegicus) (UniProt O88943); assay: KCNQ2 thallium flux enhancement – KCNQ2-CHO-K1 cells, selectivity assay for KCNQ1 potentiator project (AID 493009;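 active = mean duplicate potentiation above the buffer control mean plus 5 SD of buffer wells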;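 note: assay conditions were tuned for KCNQ1 rather than KCNQ2 modulators; signal is max minus min fluorescence divided by baseline after thallium stimulus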); conditions: FluxOR thallium flux fluorescence, at 10 µM; stronger effect = higher value, scaled: buffer 0, activator control 100
Sequence of Potassium voltage-gated channel subfamily KQT member 2 (Rattus norvegicus) (O88943 whole entry, looked up): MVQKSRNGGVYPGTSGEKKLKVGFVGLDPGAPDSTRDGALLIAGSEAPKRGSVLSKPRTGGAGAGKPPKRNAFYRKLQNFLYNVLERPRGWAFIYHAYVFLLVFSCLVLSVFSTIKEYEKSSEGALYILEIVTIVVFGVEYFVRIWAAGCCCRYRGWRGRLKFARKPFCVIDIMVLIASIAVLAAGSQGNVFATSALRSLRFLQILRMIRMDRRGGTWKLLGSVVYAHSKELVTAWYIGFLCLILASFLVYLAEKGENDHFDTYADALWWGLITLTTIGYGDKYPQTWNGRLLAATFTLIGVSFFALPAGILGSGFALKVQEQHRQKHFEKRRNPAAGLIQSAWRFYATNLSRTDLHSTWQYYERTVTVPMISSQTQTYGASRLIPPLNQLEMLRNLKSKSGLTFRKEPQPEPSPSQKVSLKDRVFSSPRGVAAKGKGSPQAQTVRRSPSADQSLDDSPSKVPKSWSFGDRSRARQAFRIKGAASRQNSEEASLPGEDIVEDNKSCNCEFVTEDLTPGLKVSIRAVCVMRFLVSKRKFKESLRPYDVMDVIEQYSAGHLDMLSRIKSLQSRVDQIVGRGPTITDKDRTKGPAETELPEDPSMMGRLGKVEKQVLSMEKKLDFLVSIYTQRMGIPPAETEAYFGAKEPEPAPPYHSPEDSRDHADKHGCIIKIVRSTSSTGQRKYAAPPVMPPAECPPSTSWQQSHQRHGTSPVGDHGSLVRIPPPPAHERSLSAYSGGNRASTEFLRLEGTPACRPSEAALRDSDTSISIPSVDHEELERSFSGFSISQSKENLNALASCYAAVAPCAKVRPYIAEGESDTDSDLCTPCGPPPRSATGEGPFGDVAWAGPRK

[4] = molecular target: Potassium voltage-gated channel subfamily KQT member 1 (Homo sapiens) (UniProt P51787); assay: KCNQ1 activators by electrophysiology – IonWorks patch clamp, KCNQ1-CHO cells, orthogonal assay for KCNQ1 potentiator project, confirmation (AID 493184;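 active = current rise at least 3 SD above the untreated control mean in each of two repeat wells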;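 for current potentiation: percent change of the same well's current before compound addition so 0% = no change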); conditions: automated patch clamp current, at 10 µM; stronger effect = higher value
Procedure, shortened: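 Probe or stimulus: depolarizing pulse to +40 mV from -90 mV; Material: CHO cells carrying KCNQ1; Compound: one dose, 10 µM final; Signal: automated voltage clamp, amphotericin B perforated patch; Read-out basis: percent current increase versus pre-compound level; Buffer or medium: pH 7.4 external bath; Replication: duplicates.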

| SMILES | outcome [1] | outcome [2] | outcome [3] | outcome [4] | activation [1] | potentiation [3] | potentiation [2] | current potentiation [4] |
| --- | --- | --- | --- | --- | --- | --- | --- | --- |
| COC(=O)c1sc(-c2ccccc2)cc1NC(=O)C1CC1 | inactive | inactive | inactive | inactive | – | – | – | – |
| COc1cc(NS(=O)(=O)c2ccc(NC(=S)NC(=O)c3sc4cc(F)ccc4c3Cl)cc2)nc(OC)n1 | – | inactive | inactive | inactive | 144% (active) | – | – | – |
| CC1=NN(C(=O)c2csc(C)c2C)C(O)(C(F)(F)F)C1 (stereo not given) | inactive | inactive | inactive | inactive | – | – | – | – |
| Cc1cc(NC(=O)CSc2cn(CCNC(=O)c3ccc(F)cc3)c3ccccc23)no1 | inactive | inactive | inactive | inactive | – | – | – | – |
| O=C(COC(=O)CNC(=O)c1ccc(Cl)cc1Cl)Nc1cccc(S(=O)(=O)N2CCCC2)c1 | inactive | inactive | inactive | inactive | – | – | – | – |
| NC(=O)c1ccccc1NC(=O)N1CCOCC1 | inactive | inactive | inactive | inactive | – | – | – | – |
| COc1ccc(NC(=O)CC2C(=O)NCCN2C(=O)Nc2ccc(C(F)(F)F)cc2)cc1 (stereo not given) | inactive | inactive | inactive | inactive | – | – | – | – |
| CCOc1ccc2[nH]c(=O)c(CN(CCN3CCCC3)C(=S)Nc3ccccc3OCC)cc2c1 | – | inactive | – | inactive | 137% (active) | 164% (active) | – | – |
| N=C1S/C(=C\c2ccco2)C(=O)N1c1nccs1 | – | inactive | – | inactive | 138% (active) | 186% (active) | – | – |
| Cc1cc(C(=O)N/N=C/c2cccs2)no1 | inactive | inactive | inactive | inactive | – | – | – | – |
| C/C(=N\NC(=O)C1COc2ccccc2O1)c1ccc(N2CCOCC2)cc1 (stereo not given) | inactive | inactive | inactive | inactive | – | – | – | – |
| Cc1ccc(N=Nc2ccc(O)c3ncccc23)cc1C | – | – | – | inactive | 154% (active) | 190% (active) | 24.5% (active) | – |
| CCCC(=O)Nc1ccc(S(=O)(=O)N2CCC(c3nc4ccccc4[nH]3)CC2)cc1 | inactive | inactive | inactive | inactive | – | – | – | – |
| COc1ccc(OC)c(S(=O)(=O)Nc2ccc3c(c2)N(C(C)=O)CCC3)c1 | inactive | inactive | inactive | inactive | – | – | – | – |
| Cc1ccc(C(=O)CC(=O)c2cc(Cl)ccc2O)cc1 | – | – | – | inactive | 150% (active) | 152% (active) | 42.5% (active) | – |
| COc1cccc2sc(Nc3nnc(-c4ccc(F)cc4)o3)nc12 | – | – | – | inactive | 394% (active) | 521% (active) | 202% (active) | – |
| CN1C=CC=C/C1=C1\SC(=S)N(C2CCCCC2)C1=O | inactive | inactive | inactive | inactive | – | – | – | – |
| O=C1C(C2=C(O)c3ccccc3C2=O)=Nc2ccccc21 | – | – | – | inactive | 225% (active) | 238% (active) | 61% (active) | – |
| O=S(=O)(/C=C/c1ccccc1)n1cnc2ccccc21 | inactive | inactive | inactive | inactive | – | – | – | – |
| Fc1ccc(NC(=S)N/N=C/c2ccc(F)c(F)c2)c(F)c1 | inactive | inactive | inactive | inactive | – | – | – | – |

| SMILES | outcome [1] | outcome [2] | outcome [3] | outcome [4] | activation [1] | potentiation [3] | potentiation [2] | current potentiation [4] |
| --- | --- | --- | --- | --- | --- | --- | --- | --- |
| O=C(NC(=S)NCCC1=CCCCC1)c1ccco1 | – | – | – | inactive | 324% (active) | 315% (active) | 97% (active) | – |
| CCC1CCCCN1C(=S)NC(=O)c1ccc([N+](=O)[O-])cc1 (stereo not given) | – | – | – | inactive | 244% (active) | 280% (active) | 92.5% (active) | – |
| COc1ccc(OC)c(-c2cc(C(=O)N3CCN(c4ccccc4)CC3)no2)c1 | inactive | inactive | inactive | inactive | – | – | – | – |
| CN(Cc1cn[nH]c1-c1ccc2c(c1)OCO2)C1CCOCC1 | inactive | inactive | inactive | inactive | – | – | – | – |
| Cc1cc(C)c(NC(=O)CN2C(=O)NC3(CCCc4ccccc43)C2=O)c(Cl)c1 (stereo not given) | inactive | inactive | inactive | inactive | – | – | – | – |
| CN(C)c1oc(-c2ccc(OCc3ccc(Cl)cc3)cc2)nc1C#N | inactive | inactive | inactive | inactive | – | – | – | – |
| CCN(CC)CCn1c(OC)cc(=O)[nH]c1=O | inactive | inactive | inactive | inactive | – | – | – | – |
| Cc1cccc(C(=O)NC(=S)N2CCc3ccccc3C2)c1 | – | – | – | inactive | 197% (active) | 256% (active) | 99% (active) | – |
| COC(=O)c1c(N2C(=O)CC(Sc3ncccc3C(=O)O)C2=O)sc(C)c1C (stereo not given) | inactive | inactive | inactive | inactive | – | – | – | – |
| COC(=O)c1c(NS(=O)(=O)Cc2ccccc2)sc2c1CCCC2 | – | – | – | inactive | 196% (active) | 186% (active) | 136% (active) | – |
| O=C(COc1ccccc1Cl)N(Cc1cccs1)C1CCS(=O)(=O)C1 (stereo not given) | inactive | inactive | inactive | inactive | – | – | – | – |
| CN(Cc1nccs1)C(=O)c1ccc(OC2CCN(Cc3ccccn3)CC2)cc1 | inactive | inactive | inactive | inactive | – | – | – | – |
| Cc1cc(Cl)c(S(=O)(=O)Nc2ccc3c(c2)OCO3)cc1OCC(N)=O | inactive | inactive | inactive | inactive | – | – | – | – |
| O=C(CC1(O)C(=O)N(C/C=C/c2ccccc2)c2ccccc21)c1ccccn1 (stereo not given) | inactive | inactive | inactive | inactive | – | – | – | – |
| Cc1nc(NC(=S)NC(=O)c2cccs2)ccc1Br | – | – | inactive | inactive | 148% (active) | – | 23.5% (active) | – |
| O=C(NC(=S)Nc1cccc(Cl)c1N1CCCCC1)c1ccco1 | – | – | – | inactive | 156% (active) | 178% (active) | 148% (active) | – |
| COc1ccc(Cl)cc1N(C)C(=O)CCNC(=O)Cn1cnc2ccccc2c1=O | inactive | – | – | inactive | – | 157% (active) | 22.5% (active) | – |
| COc1cc(C(=O)NNC(=O)C2CC2)cc(OC)c1OC | inactive | inactive | inactive | inactive | – | – | – | – |
| COC(=O)c1ccccc1NC(=S)NC(NC(=O)c1ccco1)C(Cl)(Cl)Cl (stereo not given) | – | – | – | inactive | 138% (active) | 232% (active) | 54% (active) | – |
| COc1ccc(C)c2sc(NC(=O)C3=COCCO3)nc12 | inactive | inactive | inactive | inactive | – | – | – | – |

| SMILES | outcome [1] | outcome [2] | outcome [3] | outcome [4] | activation [1] | potentiation [3] | potentiation [2] | current potentiation [4] |
| --- | --- | --- | --- | --- | --- | --- | --- | --- |
| COc1ccc(NC(=S)NC(=O)c2ccc(Br)o2)cc1 | – | – | – | inactive | 146% (active) | 195% (active) | 45.5% (active) | – |
| COc1ccccc1-c1nc(C#N)c(N2CC(C)CC(C)C2)o1 (stereo not given) | inactive | inactive | inactive | inactive | – | – | – | – |
| CCCNC1=CC(=O)CC(C)(C)C1 | inactive | inactive | inactive | inactive | – | – | – | – |
| COc1ccc(C)cc1NC(=O)C1C2C=CC(C2)C1C(=O)O (stereo not given) | inactive | inactive | inactive | inactive | – | – | – | – |
| Nc1c(Cl)cc(C2=NCCn3nc4cc(C(F)(F)F)ccc4c32)cc1Cl | inactive | inactive | inactive | inactive | – | – | – | – |
| NC(=O)CSc1nnc(-c2ccccc2Br)n1-c1cccc(C(F)(F)F)c1 | inactive | – | inactive | inactive | – | – | 43.5% (active) | – |
| COc1ccc(/C=C2\SC(=S)N(NS(=O)(=O)c3ccc(C)cc3)C2=O)c(OC)c1 | – | – | – | – | 138% (active) | 261% (active) | 77.5% (active) | 20.6% (active) |
| O=C(c1ccccc1)N1CCC(CC2CC(c3ccc(Cl)cc3)=NO2)(C(=O)NCC2CCCCC2)CC1 (stereo not given) | inactive | inactive | inactive | inactive | – | – | – | – |
| O=C1c2ccccc2NC(c2ccccc2O)N1O (stereo not given) | – | – | – | inactive | 248% (active) | 262% (active) | 82% (active) | – |
| Fc1ccc(-c2csc(NC(=S)Nc3ccccc3)n2)cc1 | – | – | – | inactive | 153% (active) | 154% (active) | 52.5% (active) | – |
| O=C(N/N=C/c1ccccn1)c1cc(-c2ccc(Br)cc2)nc2ccccc12 | – | – | – | inactive | 142% (active) | 174% (active) | 51.5% (active) | – |
| C=CCn1c(=S)[nH]c2sc3c(c2c1=O)CCC3 | – | – | – | inactive | 364% (active) | 301% (active) | 124% (active) | – |
| O=C(NC(=S)N1CCN(c2ccc(C(F)(F)F)cc2[N+](=O)[O-])CC1)c1cccs1 | – | – | – | inactive | 176% (active) | 215% (active) | 75% (active) | – |
| O=C(NC(=S)Nc1cccnc1)c1cc2ccccc2o1 | – | – | – | inactive | 184% (active) | 182% (active) | 35% (active) | – |
| CCc1ccc(C2c3[nH]c4ccccc4c3CCN2C(=O)CNC(N)=O)cc1 (stereo not given) | inactive | – | – | inactive | – | 156% (active) | 31% (active) | – |
| O=C(NC(=S)Nc1nc2ccccc2s1)c1cccs1 | – | – | – | inactive | 400% (active) | 389% (active) | 180% (active) | – |
| O=c1c(-c2ccccc2)[n+]([O-])c2ccccc2n1O | inactive | inactive | inactive | inactive | – | – | – | – |
| CCc1ccc(S(=O)(=O)NC(=S)NC2CCCCC2)cc1 | – | – | – | inactive | 330% (active) | 312% (active) | 108% (active) | – |
| CC(=O)NC1=C(NC2CCS(=O)(=O)C2)C(=O)c2ccccc2C1=O (stereo not given) | inactive | inactive | inactive | inactive | – | – | – | – |
| c1ccc2c(c1)OCC(CNc1ncnc3nc[nH]c13)O2 (stereo not given) | – | – | – | inactive | 227% (active) | 194% (active) | 46% (active) | – |
